MC4R antagonist: blocks human MC4R cAMP signaling; MC4R-expressing cells, MTII-stimulated cAMP, LANCE TR-FRET; 0.48% of 360,000 active; P32245; inhibition, % at 6.5 µM;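 active means inhibition above its plate's cutoff, the mean of tested wells on that plate plus 3 SD, cut at about 29% in these data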;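 further: 0% = Melanotan II alone and 100% = Melanotan II plus saturating MCL0020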
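Material: human MC4R-expressing U2OS cells. Probe or stimulus: Melanotan II challenge. Dosing: 6.5 µM single dose. Times: 30-min compound, 1-h challenge, 1-h detection, room temperature. Technique: TR-FRET with Eu-cAMP and labeled anti-cAMP, 671 nm. Replication: singlicate.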
F508del corr: CFTR F508del correction in bronchial cells; CFBE cells, YFP halide quenching; stimulated with forskolin plus potentiator P3; % fluorescence drop versus neutral controls; activity (quench increase), % at 7.58 µM; 0.36% of 350,000 active; AID 720511;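 active means mean added fluorescence quench of at least 8% versus neutral control, with both replicates also reaching 8%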;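 further: cells transiently co-express mutant CFTR-F508del with the halide-sensitive YFP; corrector assay measuring rescue of mutant channel to the surface after 24 h compound exposure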
MC4R ag barr: human MC4R agonism via beta-arrestin; AID 540308; U2OS MC4R beta-arrestin complementation, luminescence; percent of melanotan II response, DMSO zero; 0.98% of 360,000 active; activation, % at 8.9 µM; P32245;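 active means activation above a per-plate cutoff, the mean activation of sample wells on that plate plus 3 SD, cut at about 8% in these data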
SMARCA2 activ: SMARCA2 function activation, primary screen | 1% of 370,000 active | activation, % at 9.1 µM | MG213 cells, MMTV-luciferase reporter, dexamethasone, overnight; in the data active means activation above about 7.8%;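 further: 0% = vehicle wells and 100% = reference activator wells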
MC4R barr conf: human MC4R beta-arrestin agonism confirmation; activation, % at 8.9 µM; shares compounds with MC4R ag barr; U2OS MC4R beta-arrestin recruitment, luminescence; scaled DMSO 0%, Melanotan II 100%; 31% of 2,400 active;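 active means mean activation across replicates above the hit cutoff set in the earlier primary screen, cut at about 8% in these data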
MOR DOR agonist: counter-screen for MC4R agonists: agonists of mu-delta opioid heterodimer; AID 602194; U2OS PathHunter beta-arrestin, beta-gal luminescence; percent of deltorphin B response, DMSO zero; 5.8% of 2,400 active; shares compounds with MC4R ag barr; activation, % at 9.2 µM;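 active means mean activation across replicates exceeds the hit threshold derived in the earlier primary screen, cut at about 18% in these data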;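 further: 100% = deltorphin B at 0.9 µM final and 0% = DMSO alone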
Target sequence (P35372 whole entry, looked up): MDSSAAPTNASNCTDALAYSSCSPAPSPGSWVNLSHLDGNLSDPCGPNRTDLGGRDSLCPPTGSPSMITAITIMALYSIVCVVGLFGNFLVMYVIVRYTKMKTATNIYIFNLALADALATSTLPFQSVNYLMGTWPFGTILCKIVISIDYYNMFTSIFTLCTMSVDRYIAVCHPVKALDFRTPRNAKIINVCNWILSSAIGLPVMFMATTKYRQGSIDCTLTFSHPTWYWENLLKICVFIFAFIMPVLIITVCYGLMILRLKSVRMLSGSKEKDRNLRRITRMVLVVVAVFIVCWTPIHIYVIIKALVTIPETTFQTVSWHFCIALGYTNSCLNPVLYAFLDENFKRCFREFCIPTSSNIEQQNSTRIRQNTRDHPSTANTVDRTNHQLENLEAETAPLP
Target sequence (P41143 whole entry, looked up): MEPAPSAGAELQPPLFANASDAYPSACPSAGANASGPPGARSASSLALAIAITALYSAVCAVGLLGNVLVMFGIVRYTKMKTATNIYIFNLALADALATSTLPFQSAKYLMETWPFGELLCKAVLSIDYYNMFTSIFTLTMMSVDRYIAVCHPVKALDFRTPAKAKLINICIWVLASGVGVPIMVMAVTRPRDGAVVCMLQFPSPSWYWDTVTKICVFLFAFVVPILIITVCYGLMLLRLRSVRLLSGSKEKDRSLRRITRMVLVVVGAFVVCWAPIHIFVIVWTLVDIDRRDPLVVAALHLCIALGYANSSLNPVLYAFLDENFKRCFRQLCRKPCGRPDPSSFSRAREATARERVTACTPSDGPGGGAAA
* marks the source's active call; other numbers are inactive results; / = not tested or not shown. Only some compounds are listed: those with a hit (about 2.1% of all), similar ones and a draw of the others.

SMILES | MC4R antagonist | F508del corr | MC4R ag barr | SMARCA2 activ | MC4R barr conf | MOR DOR agonist
CCCc1c(C(=O)N/N=C/c2c(OC)ccc3ccccc23)nnn1-c1nonc1N | -1 | 1 | 25* | -2 | 11* | 5
Cc1onc(-c2ccccc2)c1C(=O)Nc1nc(-c2cc(F)ccc2F)cs1 | -6 | / | 34* | 3 | 8 | 6
C[C@H](CO)N1C[C@H](C)[C@H](CN(C)C(=O)C2CCOCC2)Oc2ncc(-c3cccnc3)cc2C1=O | / | -2 | / | / | / | /
CCC(C)(C)NC(=O)C(c1ccncc1)N(Cc1cccs1)C(=O)Cn1nnc2ccccc21 (configuration not stated) | 14 | / | -1 | 1 | / | /
C=CC(=O)N1C/C(=C/c2ccccc2)C(=O)/C(=C\c2ccccc2)C1 | 22 | -1 | -1 | -10 | / | /
COc1ccc(NC(=O)Nc2ccc3c(c2)C(=O)N([C@@H](C)CO)C[C@H](C)[C@H](CN(C)C(=O)NC(C)C)O3)cc1 | / | 1 | / | / | / | /
CC(/C=N/NC(=O)c1cccs1)=C\c1ccccc1 | -15 | -3 | 16* | 2 | 2 | 9
Cc1ccccc1N1CCN(S(=O)(=O)c2nnc(NC(=O)CC(C)C)s2)CC1 | -1 | 1 | 13* | 1 | 1 | 6
COc1ccc2oc(-c3ccc(C)c(NC(=O)c4ccc(N5CCOCC5)c([N+](=O)[O-])c4)c3)nc2c1 | 1 | / | 11* | 7 | 4 | 4
Cn1c(CCCOc2ccc(Cl)cc2Cl)nnc1SCC(=O)Nc1cccc(F)c1 | -2 | / | 19* | 0 | 9.8* | 10
CC(C)NC(=O)N[C@H]1CC[C@@H](CCn2cc(-c3ccc(F)cc3)nn2)O[C@@H]1CO | / | 0 | / | / | / | /
COc1cccc(-c2noc(-c3ccc4c(c3)OCO4)n2)c1 | 5 | 4 | 11* | 5 | 0 | 3
CO[C@@H]1CN(C)C(=O)c2cc(NC(=O)Nc3ccccc3Cl)ccc2OC[C@@H](C)N(S(C)(=O)=O)C[C@H]1C | / | -4 | / | / | / | /
O=C(CCN1C(=O)/C(=C/C=C/c2ccccc2)SC1=S)Nc1ccccn1 | 14 | 1 | 34* | -6 | 22* | 12
O=C1/C(=C\c2c(NCCOCCO)nc3ccccn3c2=O)SC(=S)N1Cc1ccco1 | -2 | 2 | 10* | 0 | 5 | 8
Clc1ccc(/C=N/NC2=Nc3cccc4cccc2c34)cc1 | -6 | / | 16* | 4 | 22* | 8
CC(C)NC(=O)Nc1cccc2c1O[C@@H](CN(C)Cc1ccc3c(c1)OCO3)[C@@H](C)CN([C@@H](C)CO)C2=O | / | 0 | / | / | / | /
Cc1noc(C)c1S(=O)(=O)Nc1ccc2c(c1)CC(=O)N([C@@H](C)CO)C[C@H](C)[C@@H](CN(C)C(=O)Nc1ccc(F)cc1)O2 | / | 4 | / | / | / | /
C=CCNC(=O)NC(=O)CSc1nc2cc([N+](=O)[O-])ccc2n1-c1cccc(C(F)(F)F)c1 | 7 | -2 | 11* | 0 | 3 | 6
COc1ccc(NC(=O)CCN2C(=O)c3cccc([N+](=O)[O-])c3C2=O)cc1 | 8 | 0 | -3 | -3 | / | /
CO[C@H]1CN(C)C(=O)c2ccc(NC(=O)C3CC3)cc2OC[C@@H](C)N(CC2CCOCC2)C[C@H]1C | / | -1 | / | / | / | /
CCOc1ccc(-c2cc(NC(=O)Cn3ncc4c3-c3ccccc3OC4)on2)cc1OCC | 8 | 3 | 16* | -3 | 3 | 8
COC(=O)c1c(NC(=O)c2cccc([N+](=O)[O-])c2)sc(C(N)=O)c1C | -10 | 2 | 12* | 0 | 7 | 3
COc1cccc(S(=O)(=O)N2CC[C@@H]3[C@H]2c2cc(C#Cc4cccnc4)ccc2N(C)[C@H]3CO)c1 | / | 2 | / | / | / | /
Cc1ccc2oc(-c3ccc(NC(=O)CC(C)C)cc3)nc2c1 | 3 | 2 | 14* | 0 | -2 | 3
SMILES | MC4R antagonist | F508del corr | MC4R ag barr | SMARCA2 activ | MC4R barr conf | MOR DOR agonist
Cc1noc(C)c1COc1cccc(C(=O)OCC(=O)NC(=O)c2ccc(OC(F)F)cc2)c1 | 6 | / | 25* | 0 | 6 | 4
Cc1ccc(NC(=O)c2ccccc2OCC(=O)c2ccc(F)cc2)cc1 | 2 | / | 51* | -4 | 18* | 8
CC(C)CC#Cc1cnc2c(c1)C(=O)N([C@@H](C)CO)C[C@H](C)[C@@H](CN(C)C(=O)c1ccccc1F)O2 | / | -1 | / | / | / | /
COc1ccccc1S(=O)(=O)N[C@H]1CC[C@H](CC(=O)N2CCN(C)CC2)O[C@H]1CO | / | -2 | / | / | / | /
OC(c1ccccc1)c1ncc(-c2ccc(Cl)cc2)[nH]1 (configuration not stated) | -1 | -1 | -1 | -1 | / | /
COCC(=O)NC[C@@H]1[C@H](c2ccccc2)[C@@H](CO)N1C(=O)c1ccccc1 | / | 1 | / | / | / | /
O=C(c1ccccc1F)N1CC[C@@H]2[C@H]1c1cc(Br)ccc1N[C@@H]2CO | / | 6 | / | / | / | /
CCCCC(=O)Nc1cccc(NC(=S)NC(=O)COc2ccccc2Cl)c1 | 2 | / | 18* | 2 | 13* | 2
Cc1cc(C)nc(Nc2n[nH]c(COc3ccc4ccccc4c3)n2)n1 | 0 | / | 16* | -3 | 0 | 3
Cc1ccc(NC(=O)CCC(=O)OCC(=O)c2ccc(Oc3ccc([N+](=O)[O-])cc3)cc2)cc1 | -3 | / | 26* | 0 | -1 | 6
O=C(O)CN1C(=O)/C(=C/C=C/c2ccccc2)SC1=S | -13 | 4 | -4 | 1 | / | /
Nc1sc(-c2ccccc2)cc1-c1n[nH]c(=S)n1C1CCCCC1 | -16 | 13* | 11* | 2 | 7 | 8
N#Cc1ccccc1OCC(=O)Nc1ccc2c(c1)OCCCO2 | -2 | 0 | 1 | 6 | / | /
CNC(=O)C[C@H]1CC[C@H]2[C@@H](COc3ccc(NC(=O)c4cc(F)cc(F)c4)cc3C(=O)N2C)O1 | / | 0 | / | / | / | /
Cc1cccc2cc3c(NC(=O)c4ccccn4)nn(C)c3nc12 | -3 | / | 13* | -1 | 2 | 4
CCN1C(=O)/C(=C\N2CCN(c3ccc(F)cc3)CC2)SC1=S | 1 | 3 | 19* | -1 | 2 | 6
COc1cccc(C(=O)Nc2ccc(-c3nc4ccccc4o3)c(O)c2)c1 | -1 | / | 11* | -1 | 4 | 4
COc1cccc(NCc2cc3c(C(C)(C)C)nn(-c4ccccc4)c3[nH]c2=O)c1 | 4 | / | 13* | 3 | 0 | 7
COc1ccc(NC(=O)N(C)C[C@H]2Oc3c(NC(=O)c4cnccn4)cccc3C(=O)N([C@@H](C)CO)C[C@@H]2C)cc1 | / | -2 | / | / | / | /
O=C(C[C@@H]1CC[C@H](NC(=O)C2CCOCC2)[C@@H](CO)O1)NCC1CC1 | / | -1 | / | / | / | /
COc1ccc(Cc2nn3c(-c4cc(OC)c(OC)c(OC)c4)nnc3s2)cc1 | -38 | / | -2 | -1 | / | /
COc1cc(-c2cc(NC=O)c3ncc(-c4cccc(C(F)(F)F)c4)n3c2)cc(OC)c1OC | -28 | 1 | 22* | -1 | 19* | 8
